How the values were obtained:
Aplysia feeding network = experiment: Feeding network; format: cell-based; conditions: intact buccal and cerebral ganglia; peptide perfusion vs control
In short: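 Intact buccal plus cerebral ganglia were recorded intra- and extracellularly during peptide perfusion. A peptide scored active when perfusion gave statistically higher circuit activity than control without peptide. Means were compared by repeated-measures one-way ANOVA, assuming sphericity, with Bonferroni post test.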

apALNR = molecular target: T1, apALNR (Aplysia californica, UniProt A0ABM0K1K5); format: cell-based
T1 sequence (A0ABM0K1K5 1-578): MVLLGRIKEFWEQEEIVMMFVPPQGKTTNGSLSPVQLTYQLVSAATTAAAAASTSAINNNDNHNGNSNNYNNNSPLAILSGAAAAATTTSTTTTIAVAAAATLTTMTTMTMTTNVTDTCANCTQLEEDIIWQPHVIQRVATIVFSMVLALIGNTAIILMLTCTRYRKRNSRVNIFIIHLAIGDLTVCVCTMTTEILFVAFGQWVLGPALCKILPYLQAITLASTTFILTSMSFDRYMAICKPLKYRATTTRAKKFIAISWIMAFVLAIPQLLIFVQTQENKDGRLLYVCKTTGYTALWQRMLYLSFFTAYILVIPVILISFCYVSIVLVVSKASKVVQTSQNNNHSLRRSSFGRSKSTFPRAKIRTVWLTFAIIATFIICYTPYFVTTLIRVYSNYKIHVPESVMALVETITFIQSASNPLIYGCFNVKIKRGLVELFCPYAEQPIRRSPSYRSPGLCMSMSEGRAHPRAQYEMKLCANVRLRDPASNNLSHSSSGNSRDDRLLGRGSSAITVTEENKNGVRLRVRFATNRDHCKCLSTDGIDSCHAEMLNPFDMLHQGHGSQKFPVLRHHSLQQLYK

With H-SYADSKDEESNAALSDFAED-OH the “feeding network (electrophys.)” value (Aplysia feeding network) was “not active” and the EC50 (apALNR) was greater than 50 µM.
